# Assay results: ChEMBL document CHEMBL1135162, “Synthesis and evaluation of N-substituted 1,4-oxazepanyl Sordaricins as selective fungal EF-2 inhibitors” (2002)
# What was measured:
# Type in all cases: functional
# Aspergillus fumigatus = test: Tested for in vitro antifungal activity against Aspergillus fumigatus ATCC 26430
# Summary of the method: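 Mould grown in microplates in RPMI1640 buffered at pH 7.0, incubated at 30 °C. MIC is the lowest test-compound concentration that inhibits growth by 80%.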
# Candida albicans [1] = test: Tested for in vitro antifungal activity against Candida albicans ATCC 24433
# Summary of the method: (§1)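 Microplate growth assay in RPMI1640 medium buffered at pH 7.0, incubated at 35 °C. MIC is the lowest test-compound concentration that inhibits fungal growth by 80%.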
# Candida albicans [2] = test: Tested for in vitro antifungal activity against Candida albicans ATCC 24433 in the presence of horse serum (20%)
# Summary of the method: (§2)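 RPMI1640 medium buffered at pH 7.0, with 20% horse serum added for the incubation. Microplates incubated at 35 °C. MIC is the lowest concentration giving 80% inhibition of fungal growth.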
# Candida albicans [3] = test: Tested for in vitro antifungal activity against Candida albicans ATCC 64550; summary of the method: as §1
# Candida albicans [4] = test: Tested for in vitro antifungal activity against Candida albicans SANK51486; summary of the method: as §1
# Candida albicans [5] = test: Tested for in vitro antifungal activity against Candida albicans SANK51486 in the presence of horse serum (20%); summary of the method: as §2
# Candida albicans [6] = test: Tested for in vitro antifungal activity against Candida albicans TIMM3164; summary of the method: as §1
# Candida parapsilosis = test: Tested for in vitro antifungal activity against Candida parapsilosis ATCC 90018; settings: Lodderomyces parapsilosis; summary of the method: as §1
# Cryptococcus neoformans = test: Tested for in vitro antifungal activity against Cryptococcus neoformans TIMM1855
# Summary of the method: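 Yeast grown in microplates in yeast nitrogen base buffered at pH 7.0, incubated at 35 °C. MIC is the lowest concentration inhibiting growth by 80%.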
# Candida tropicalis = test: Tested for in vitro antifungal activity against Candida tropicalis ATCC750; summary of the method: as §1
# Nakaseomyces glabratus = test: Tested for in vitro antifungal activity against Candida glabrata ATCC 90030; summary of the method: as §1
smiles,measurement,setting,value
CC(C)C1=CC2CC3(C=O)[C@@H]4CC[C@@H](C)[C@H]4CC2(CSC2CCCCC2)C13C(=O)O (stereo not given in full),MIC,Aspergillus fumigatus,> 8 µg/mL
same,MIC,Candida albicans [1],0.031 µg/mL
same,MIC,Candida albicans [2],8 µg/mL
same,MIC,Candida albicans [3],0.125 µg/mL
same,MIC,Candida albicans [4],≤ 0.016 µg/mL
same,MIC,Candida albicans [5],4 µg/mL
same,MIC,Candida albicans [6],0.063 µg/mL
same,MIC,Candida parapsilosis,> 8 µg/mL
same,MIC,Cryptococcus neoformans,> 8 µg/mL
same,MIC,Candida tropicalis,2 µg/mL
same,MIC,Nakaseomyces glabratus,0.031 µg/mL
CO[C@H]1CN(Cc2ccc(C#N)cc2)C[C@H](OCC23C[C@@H]4[C@H](C)CC[C@H]4C4(C=O)CC2C=C(C(C)C)C34C(=O)O)O[C@@H]1C (stereo not given in full),MIC,Aspergillus fumigatus,> 16 µg/mL
same,MIC,Candida albicans [1],0.063 µg/mL
same,MIC,Candida albicans [2],2 µg/mL
same,MIC,Candida albicans [3],0.063 µg/mL
same,MIC,Candida albicans [4],≤ 0.031 µg/mL
same,MIC,Candida albicans [5],1 µg/mL
same,MIC,Candida albicans [6],0.063 µg/mL
same,MIC,Candida parapsilosis,> 16 µg/mL
same,MIC,Cryptococcus neoformans,8 µg/mL
same,MIC,Candida tropicalis,0.5 µg/mL
same,MIC,Nakaseomyces glabratus,2 µg/mL
OC(Cn1cncn1)(Cn1cncn1)c1ccc(F)cc1F [FLUCONAZOLE],MIC,Candida albicans [3],4 µg/mL
same,MIC,Candida albicans [6],4 µg/mL
CO[C@H]1CN(Cc2ccc(C(F)(F)F)cc2)C[C@H](OCC23C[C@@H]4[C@H](C)CC[C@H]4C4(C=O)CC2C=C(C(C)C)C34C(=O)O)O[C@@H]1C (stereo not given in full),MIC,Aspergillus fumigatus,> 32 µg/mL
same,MIC,Candida albicans [1],0.5 µg/mL
same,MIC,Candida albicans [2],32 µg/mL
same,MIC,Candida albicans [3],1 µg/mL
same,MIC,Candida albicans [4],0.25 µg/mL
same,MIC,Candida albicans [5],16 µg/mL
same,MIC,Candida albicans [6],0.5 µg/mL
same,MIC,Candida parapsilosis,> 32 µg/mL
same,MIC,Cryptococcus neoformans,> 32 µg/mL
same,MIC,Candida tropicalis,2 µg/mL
same,MIC,Nakaseomyces glabratus,8 µg/mL
C=C(Br)CN1C[C@H](OCC23C[C@@H]4[C@H](C)CC[C@H]4C4(C=O)CC2C=C(C(C)C)C34C(=O)O)O[C@H](C)[C@@H](OC)C1 (stereo not given in full),MIC,Aspergillus fumigatus,> 16 µg/mL
same,MIC,Candida albicans [1],0.031 µg/mL
same,MIC,Candida albicans [2],1 µg/mL
same,MIC,Candida albicans [3],0.031 µg/mL
same,MIC,Candida albicans [4],0.016 µg/mL
same,MIC,Candida albicans [5],0.5 µg/mL
same,MIC,Candida albicans [6],0.031 µg/mL
same,MIC,Candida parapsilosis,> 16 µg/mL
same,MIC,Cryptococcus neoformans,0.25 µg/mL
same,MIC,Candida tropicalis,0.125 µg/mL
same,MIC,Nakaseomyces glabratus,0.25 µg/mL
CO[C@H]1CN(Cc2ccc3c(c2)OCO3)C[C@H](OCC23C[C@@H]4[C@H](C)CC[C@H]4C4(C=O)CC2C=C(C(C)C)C34C(=O)O)O[C@@H]1C (stereo not given in full),MIC,Aspergillus fumigatus,> 16 µg/mL
same,MIC,Candida albicans [1],0.031 µg/mL
same,MIC,Candida albicans [2],1 µg/mL
same,MIC,Candida albicans [3],0.031 µg/mL
same,MIC,Candida albicans [4],0.016 µg/mL
same,MIC,Candida albicans [5],0.5 µg/mL
same,MIC,Candida albicans [6],0.031 µg/mL
same,MIC,Candida parapsilosis,> 16 µg/mL
same,MIC,Cryptococcus neoformans,2 µg/mL
same,MIC,Candida tropicalis,0.25 µg/mL
same,MIC,Nakaseomyces glabratus,0.5 µg/mL
C=CCN1C[C@H](OCC23C[C@@H]4[C@H](C)CC[C@H]4C4(C=O)CC2C=C(C(C)C)C34C(=O)O)O[C@H](C)[C@@H](OC)C1 (stereo not given in full),MIC,Aspergillus fumigatus,> 16 µg/mL
same,MIC,Candida albicans [1],0.063 µg/mL
same,MIC,Candida albicans [2],0.25 µg/mL
same,MIC,Candida albicans [3],0.063 µg/mL
same,MIC,Candida albicans [4],0.031 µg/mL
same,MIC,Candida albicans [5],0.25 µg/mL
same,MIC,Candida albicans [6],0.063 µg/mL
same,MIC,Candida parapsilosis,> 16 µg/mL
same,MIC,Cryptococcus neoformans,> 16 µg/mL
same,MIC,Candida tropicalis,0.5 µg/mL
same,MIC,Nakaseomyces glabratus,0.25 µg/mL
C=C(Cl)CN1C[C@H](OCC23C[C@@H]4[C@H](C)CC[C@H]4C4(C=O)CC2C=C(C(C)C)C34C(=O)O)O[C@H](C)[C@@H](OC)C1 (stereo not given in full),MIC,Aspergillus fumigatus,> 16 µg/mL
same,MIC,Candida albicans [1],0.031 µg/mL
same,MIC,Candida albicans [2],0.5 µg/mL
same,MIC,Candida albicans [3],0.031 µg/mL
same,MIC,Candida albicans [4],0.016 µg/mL
same,MIC,Candida albicans [5],0.5 µg/mL
same,MIC,Candida albicans [6],0.031 µg/mL
same,MIC,Candida parapsilosis,16 µg/mL
same,MIC,Cryptococcus neoformans,0.125 µg/mL
same,MIC,Candida tropicalis,0.25 µg/mL
same,MIC,Nakaseomyces glabratus,0.125 µg/mL
C=CCCN1C[C@H](OCC23C[C@@H]4[C@H](C)CC[C@H]4C4(C=O)CC2C=C(C(C)C)C34C(=O)O)O[C@H](C)[C@@H](OC)C1 (stereo not given in full),MIC,Aspergillus fumigatus,> 16 µg/mL
same,MIC,Candida albicans [1],0.125 µg/mL
same,MIC,Candida albicans [3],0.25 µg/mL
same,MIC,Candida albicans [4],0.063 µg/mL
same,MIC,Candida albicans [6],0.125 µg/mL
same,MIC,Candida parapsilosis,> 16 µg/mL
same,MIC,Cryptococcus neoformans,> 16 µg/mL
same,MIC,Candida tropicalis,1 µg/mL
same,MIC,Nakaseomyces glabratus,4 µg/mL
C=C(C)CN1C[C@H](OCC23C[C@@H]4[C@H](C)CC[C@H]4C4(C=O)CC2C=C(C(C)C)C34C(=O)O)O[C@H](C)[C@@H](OC)C1 (stereo not given in full),MIC,Aspergillus fumigatus,> 16 µg/mL
same,MIC,Candida albicans [1],0.031 µg/mL
same,MIC,Candida albicans [2],0.5 µg/mL
same,MIC,Candida albicans [3],0.031 µg/mL
same,MIC,Candida albicans [4],0.016 µg/mL
same,MIC,Candida albicans [5],0.25 µg/mL
same,MIC,Candida albicans [6],0.031 µg/mL
same,MIC,Candida parapsilosis,> 16 µg/mL
same,MIC,Cryptococcus neoformans,0.25 µg/mL
same,MIC,Candida tropicalis,0.125 µg/mL
same,MIC,Nakaseomyces glabratus,0.25 µg/mL
CO[C@H]1CN(CC=C(Cl)Cl)C[C@H](OCC23C[C@@H]4[C@H](C)CC[C@H]4C4(C=O)CC2C=C(C(C)C)C34C(=O)O)O[C@@H]1C (stereo not given in full),MIC,Aspergillus fumigatus,> 16 µg/mL
same,MIC,Candida albicans [1],≤ 0.031 µg/mL
same,MIC,Candida albicans [2],2 µg/mL
same,MIC,Candida albicans [3],0.063 µg/mL
same,MIC,Candida albicans [4],≤ 0.031 µg/mL
same,MIC,Candida albicans [5],1 µg/mL
same,MIC,Candida albicans [6],≤ 0.031 µg/mL
same,MIC,Candida parapsilosis,> 16 µg/mL
same,MIC,Cryptococcus neoformans,8 µg/mL
same,MIC,Candida tropicalis,0.5 µg/mL
same,MIC,Nakaseomyces glabratus,1 µg/mL
